Sampled rows, rich in hits. Any-hit rate of the full collection: about 4.9%.
STAT3 act: activators of IL-6 induced STAT3 signaling; U3A cells, IL-6 STAT3-luciferase reporter, luminescence; 100% = signal with IL-6 EC80 alone; activation (% of control), % at 5.6 µM; AID 871; 190,000 tested, 0.91% active;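 active = activation above the screen-wide mean of compound activation plus 3 SD, cut at about 130% in these data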;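 note: 0% = background luminescence of wells with medium and substrate only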
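Material: human STAT1-deficient U3A cells with stable STAT3-luciferase reporter / Probe or stimulus: IL-6 stimulus at 33 ng/mL final / Schedule: 1 h compound pre-exposure, 6 h IL-6 stimulation, 37 °C / Technique: luminescence / Read-out basis: percent of IL-6-only median luminescence / Control set: IL-6-only high control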
STAT1 blocker: inhibitors of IFN-gamma induced STAT1 signaling; 200,000 tested, 0.35% active; inhibition, % at 5.5 µM; NIH 3T3 STAT1-luciferase reporter, luminescence;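 active = inhibition above a set limit, the mean inhibition across all tested compounds plus 3 SD, cut at about 34% in these data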;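 note: 0% = IFN-gamma with DMSO and 100% = IFN-gamma with 300 µM nifuroxazide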
STAT3 blocker: STAT3 signaling inhibition; 190,000 tested, 0.89% active; U3A cells, IL-6 STAT3-luciferase reporter, luminescence; host cell line lacks STAT1; inhibition, % at 5.5 µM; AID 862;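 active = inhibition above the mean inhibition across all screened compounds plus 3 SD, cut at about 44% in these data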;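 note: 0% = DMSO only wells and 100% = 100 µM nifuroxazide control wells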
NF-kB neuron act: NF-kB expression increase, human neuronal cells | NF-kB reporter expression; hits give high values | AID 1239 | fold change at 12.5 µM | 190,000 tested, 1.6% active; in the data active = fold change above about 3.3
STAT1 act: STAT1 signaling activation; AID 932; activation (% of control), % at 5.5 µM; 200,000 tested, 2.6% active; NIH 3T3 STAT1-luciferase reporter, IFN-gamma, luminescence; 100% = IFN-gamma alone, no compound;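 active = activation above the screen-wide mean activation plus 3 SD, cut at about 130% in these data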;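 note: raw ratio to IFN-gamma control signal so 100% means no change and 0% no light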
APP 5'UTR act: APP 5'UTR luciferase reporter activation | SH-SY5Y APP 5'UTR luciferase reporter, luminescence; zero percent = DMSO vehicle wells | activation, % at 2 µM | 190,000 tested, 1% active;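 active = activation above a set limit, based on mean plus 3 SD of controls, cut at about 140% in these data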
STAT1 act conf: confirmation of STAT1 signaling activators. shares compounds with STAT1 act. NIH 3T3 STAT1-luciferase reporter, IFN-gamma potentiation, luminescence; 100% = IFN-gamma EC80 alone, no compound. activation (% of control), % at 5.7 µM. 1,200 tested, 97% active. AID 1262;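 active = activation above a set limit carried over from the earlier primary STAT1 screen, cut at about 140% in these data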;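 note: simple ratio to median IFN-gamma plus DMSO wells so 0% means no light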
NFkB act: counter-screen for STAT1 activators: NF-kappaB activation. HEK293T NF-kB luciferase reporter, TNF-alpha stimulated, luminescence; 100% = TNF-alpha with vehicle only. 1,200 tested, 43% active. shares compounds with STAT1 act. activation (% of control), % at 5.7 µM. AID 1306;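 active = activation above the mean of solvent-only control wells plus 3 SD, set per campaign, cut at about 130% in these data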;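 note: TNF-alpha given at a submaximal dose yielding about 80% of full reporter signal; values are well signal over median control so 100% means no change and 0% no light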
STAT3 act 2: activates human STAT3, counter-screen to STAT1 activators | shares compounds with STAT1 act | U3A cells STAT3-luciferase reporter, IL-6, luminescence; cells lack STAT1; 100 = IL-6 alone, no compound effect | activation (% of control), % at 5.7 µM | AID 1316 | 1,200 tested, 46% active;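 active = activation above the solvent-only control well mean plus 3 SD, set per plate batch, cut at about 110% in these data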;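 note: 0% = no luminescence and 100% = median IL-6 plus DMSO wells; higher means more STAT3 reporter activation so hits are non-selective activators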
The depositor's hits bear a star; · = not tested or not shown.

SMILES	STAT3 act	STAT1 blocker	STAT3 blocker	NF-kB neuron act	STAT1 act	APP 5'UTR act	STAT1 act conf	NFkB act	STAT3 act 2
N#Cc1c(/N=C/N2CCOCC2)sc2c1CCCCC2	112	-60	-9	4.9*	155*	123	194*	131	126*
c1ccc(CSc2nnc(-c3cccs3)o2)cc1	93	-64	10	4.6*	158*	106	179*	132	116*
Fc1ccc(-n2nnc(-c3ccnc4ccccc34)n2)cc1	·	-74	·	4.8*	171*	142*	203*	139*	117*
CC1(C(=O)NCc2ccc(Cl)c(Cl)c2)Oc2ccccc2NC1=O (centres undefined)	92	9	14	1.2	91	-3	·	·	·
O/N=C(/CCc1ccccc1)c1ccc2c(c1)OCCO2	105	-59	4	2.5	155*	58	155*	124	110
COc1ccc2oc(-c3ccco3)cc(=O)c2c1	82	-65	28	1.3	160*	83	183*	122	105
COc1cccc(N/C=C/C(=O)c2ccc(Cl)cc2)c1	86	-91	19	6.4*	180*	198*	239*	115	96
O=C(O)c1cc2c(s1)-c1ccccc1CC2	107	-3	-12	0.98	103	16	·	·	·
COC(=O)c1ccc(/C=C(\C#N)c2ccccn2)cc1	104	-114	-3	7*	204*	148*	225*	158*	107
CCN(CC)c1ccc(N=Nc2nn(C)c(C)c2[N+](=O)[O-])cc1	82	-88	21	5.7*	178*	142*	222*	140*	107
O=C(/C=C/c1ccco1)Nc1ccccn1	88	-58	14	3.2	152*	73	177*	118	103
O=C(Nc1cccnc1)c1cc2c(ccc3ccccc32)o1	80	-85	27	5.3*	177*	220*	260*	144*	111*
CC(=O)Nc1ccc2nc(-c3ccccc3)cn2c1	91	-58	10	7.6*	155*	170*	198*	115	100
CS(=O)(=O)c1cnc2c(S(=O)(=O)c3ccccc3)cnn2c1N	105	-1	-1	1	100	9	·	·	·
O=[N+]([O-])c1ccc(N2CCN(CCO)CC2)cc1Sc1nc2ccccc2[nH]1	103	6	3	1.4	95	2	·	·	·
COc1ccc(CCN(C)C(=O)CCc2nnc(-c3ccccc3)o2)cc1OC	118	-63	-14	4.1*	159*	81	166*	122	116*
CCOc1ncccc1C(=O)OCC(=O)N1CCc2ccccc21	127	6	-22	1	93	-1	·	·	·
COc1cc(C(=O)NC(CCSC)C(=O)OCC(=O)C(C)(C)C)cc(OC)c1OC (centres undefined)	100	6	2	1.7	94	31	·	·	·
Cc1ccn2c(CN(C)CCn3nc(C)cc3C)c(C(=O)N3CCCCCC3)nc2c1	104	3	8	1.1	97	6	·	·	·
CN(/N=C/c1ccc2c(c1)OCO2)c1ccccc1	101	-61	2	2.2	155*	93	180*	139*	108
CS(=O)(=O)c1cnc2c(-c3ccsc3)cnn2c1N	92	-65	13	2.6	157*	109	171*	121	111*
COC(=O)c1cc(-c2ccc(OC)cc2)n[nH]1	97	-17	3	1.1	116	40	·	·	·
O=c1[nH]cnc2scc(-c3ccc(-c4ccccc4)cc3)c12	72	-60	33	2.3	159*	38	214*	113	90
C#CCNC(=O)C1CCN(c2cc(C)nc(-c3ccccc3)n2)CC1	96	-6	9	1.1	106	20	·	·	·
OC1CCCN(c2c3c(nc4cc(-c5cccc(F)c5)nn24)CCCC3)C1 (centres undefined)	106	-62	-6	1.3	158*	60	166*	130	116*
SMILES	STAT3 act	STAT1 blocker	STAT3 blocker	NF-kB neuron act	STAT1 act	APP 5'UTR act	STAT1 act conf	NFkB act	STAT3 act 2
S=C(c1ccc(-c2ccc(Cl)cc2)o1)N1CCCCC1	97	-87	12	4.9*	181*	184*	222*	138*	115*
CCN(Cc1cnn(C)c1)Cc1nc(C2(c3ccc(C)cc3)CCCC2)no1	102	6	2	1.3	93	5	·	·	·
CC(C)c1ccc(/C=N/NC(=O)c2cccc(Cl)c2)cc1	108	-95	-4	5.7*	184*	71	220*	137*	126*
Cc1nc2sc3c(c2c(=O)n1N)CCC3	101	-3	6	1.2	102	2	·	·	·
COc1ccc(-c2cn3cc(C)ccc3n2)cc1Br	81	-84	23	6.8*	175*	164*	236*	103	86
Cc1ccc(S(=O)(=O)/C=C/c2ccccc2)cc1	101	12	-2	0.99	90	-14	·	·	·
O=c1oc(-c2cccs2)nc2sc3c(c12)CCCCC3	106	1	1	·	99	77	·	·	·
Cc1ccc(-n2nnc(-c3ccnc4ccccc34)n2)cc1	·	-58	·	4.2*	156*	111	183*	136*	104
Nc1ccc2oc(-c3ccccc3Cl)nc2c1	68	-56	34	2.4	151*	10	203*	103	90
C[C@H](O)CC1=C[C@H](O)[C@@H](C)OC1=O	·	4	·	1.1	95	-6	·	·	·
N/C(=N\OC(=O)c1ccc2c(c1)OCO2)c1cccc([N+](=O)[O-])c1	106	-61	-4	3.2	153*	85	198*	126	118*
COc1ccc(C)cc1-n1nnnc1SC/C(O)=C(\C#N)c1nc2ccccc2[nH]1	112	6	-10	0.91	94	-2	·	·	·
CN(C(=O)CSc1nc2cc(C(=O)O)ccc2c(=O)n1Cc1ccccc1)C1CCS(=O)(=O)C1 (centres undefined)	109	9	-9	1.2	90	13	·	·	·
O=c1c([N+](=O)[O-])cccn1Cc1cccc(Cl)c1	93	-7	11	2	104	-2	·	·	·
CCC1CCCCN1C(=S)Nc1ccc(OC(F)F)cc1 (centres undefined)	103	0	-2	1.3	100	-9	·	·	·

Screening data deposited in PubChem by several laboratories.
